B1: Osa-1-4 twister ribozyme (parent)
chain: CCGCCUAACACUGCCAAUGCCGGUCCCAAGCCCGGAUAAAAGUGGAGGGGGCGG

Variants of: B1
Test: self-cleavage, relative activity (ratio to wild type); higher = more cleavage; co-transcriptional
How it was run: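 The 48 positions downstream of the cleavage site in a DNA template for a 54-nucleotide Oryza sativa twister ribozyme carried 97 % wild-type base and 1 % of each other base. After in vitro transcription (2 h, 37 °C) with co-transcriptional self-cleavage, the RNA was reverse-transcribed with a template-switching oligonucleotide, PCR-amplified and deep-sequenced. Relative activity is the fraction cleaved, judged by reads with or without upstream sequence and normalised to wild type.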

Row | Variant | self-cleavage
1 | CCGCCUAACACUGCCAAUGCCGGUCCCGAGCCCGGAUAAAAGUGGACGGGGCGG [A28G G47C] | 0.04
2 | CCGCCUAACACUGCCAAUGCCGGUCCCGAGCCCGGAUAAAAGUGGAAGGGGCGG [A28G G47A] | 0.08
3 | CCGCCUAACACUGCCAAUGCCGGUCCCGAGCCCAGAUAAAAGUGGAGGGGGCGG [A28G G34A] | 0.21
4 | CCGCCUAACACUGCCAAUGCCGGUCCCGAGCCCCGAUAAAAGUGGAGGGGGCGG [A28G G34C] | 0.08
5 | CCGCCUAACACUGCCAAUGCCGGUCCCGAGCCCUGAUAAAAGUGGAGGGGGCGG [A28G G34U] | 0.1
6 | CCGCCUAACACUGCCAAUGCCGCUCCCGAGCCCGGAUAAAAGUGGAGGGGGCGG [A28G G23C] | 0.04
7 | CCGCCUAACACUGCCAAUGCCGUUCCCGAGCCCGGAUAAAAGUGGAGGGGGCGG [A28G G23U] | 0.05
8 | CCGCCUAACACUGCCAAUGCCGAUCCCGAGCCCGGAUAAAAGUGGAGGGGGCGG [A28G G23A] | 0.13
9 | CCGCCUAACACUGCAAAUGCCGGUCCCGAGCCCGGAUAAAAGUGGAGGGGGCGG [A28G C15A] | 0.08
10 | CCGCCUAACACUGCUAAUGCCGGUCCCGAGCCCGGAUAAAAGUGGAGGGGGCGG [A28G C15U] | 0.08
11 | CCGCCUAACACUGCGAAUGCCGGUCCCGAGCCCGGAUAAAAGUGGAGGGGGCGG [A28G C15G] | 0.23
12 | CCGCCUAACACUGCCAAUGCCGGUCCUGAGCCCGGAUAAAAGUGGAGGGGGCGG [A28G C27U] | 0.07
13 | CCGCCUAACACUGCCAAUGCCGGUCCGGAGCCCGGAUAAAAGUGGAGGGGGCGG [A28G C27G] | 0.1
14 | CCGCCUAACACUGCCAAUGCCGGUCCAGAGCCCGGAUAAAAGUGGAGGGGGCGG [A28G C27A] | 0.06
15 | CCGCCUAACACUGCCAAUACCGGUCCCGAGCCCGGAUAAAAGUGGAGGGGGCGG [A28G G19A] | 0.15
16 | CCGCCUAACACUGCCAAUUCCGGUCCCGAGCCCGGAUAAAAGUGGAGGGGGCGG [A28G G19U] | 0.08
17 | CCGCCUAACACUGCCAAUCCCGGUCCCGAGCCCGGAUAAAAGUGGAGGGGGCGG [A28G G19C] | 0.05
18 | CCGCCUAACACUGCCAAUGCCGGUCCCGAGCCCGGAUAUAAGUGGAGGGGGCGG [A28G A39U] | 0.16
19 | CCGCCUAACACUGCCAAUGCCGGUCCCGAGCCCGGAUACAAGUGGAGGGGGCGG [A28G A39C] | 0.11
20 | CCGCCUAACACUGCCAAUGCCGGUCCCGAGCCCGGAUAGAAGUGGAGGGGGCGG [A28G A39G] | 0.17
21 | CCGCCUAACACUGCCAAUGCCGGUCCCGAGCCCGGUUAAAAGUGGAGGGGGCGG [A28G A36U] | 0.36
22 | CCGCCUAACACUGCCAAUGCCGGUCCCGAGCCCGGGUAAAAGUGGAGGGGGCGG [A28G A36G] | 0.45
23 | CCGCCUAACACUGCCAAUGUCGGUCCCGAGCCCGGAUAAAAGUGGAGGGGGCGG [A28G C20U] | 0.31
24 | CCGCCUAACACUGCCAAUGACGGUCCCGAGCCCGGAUAAAAGUGGAGGGGGCGG [A28G C20A] | 0.37
25 | CCGCCUAACACUGCCAAUGGCGGUCCCGAGCCCGGAUAAAAGUGGAGGGGGCGG [A28G C20G] | 0.08

Row | Variant | self-cleavage
26 | CCGCCUAACACUGCCAAUGCCGGUCCCGAGCCCGGAUAACAGUGGAGGGGGCGG [A28G A40C] | 0.05
27 | CCGCCUAACACUGCCAAUGCCGGUCCCGAGCCCGGAUAAUAGUGGAGGGGGCGG [A28G A40U] | 0.09
28 | CCGCCUAACACUGCCAAUGCCGGUCCCGAGCCCGGAUAAGAGUGGAGGGGGCGG [A28G A40G] | 0.14
29 | CCGCCUAACACUGCCAAUGCGGGUCCCGAGCCCGGAUAAAAGUGGAGGGGGCGG [A28G C21G] | 0.06
30 | CCGCCUAACACUGCCAAUGCUGGUCCCGAGCCCGGAUAAAAGUGGAGGGGGCGG [A28G C21U] | 0.23
31 | CCGCCUAACACUGCCAAUGCAGGUCCCGAGCCCGGAUAAAAGUGGAGGGGGCGG [A28G C21A] | 0.07
32 | CCGCCUAACACUGCCAAUGCCGGUCCCGAGCGCGGAUAAAAGUGGAGGGGGCGG [A28G C32G] | 0.08
33 | CCGCCUAACACUGCCAAUGCCGGUCCCGAGCACGGAUAAAAGUGGAGGGGGCGG [A28G C32A] | 0.06
34 | CCGCCUAACACUGCCAAUGCCGGUCCCGAGCUCGGAUAAAAGUGGAGGGGGCGG [A28G C32U] | 0.05
35 | CCGCCUAACACUGCCAAUGCCGGUUCCGAGCCCGGAUAAAAGUGGAGGGGGCGG [A28G C25U] | 0.11
36 | CCGCCUAACACUGCCAAUGCCGGUACCGAGCCCGGAUAAAAGUGGAGGGGGCGG [A28G C25A] | 0.04
37 | CCGCCUAACACUGCCAAUGCCGGUGCCGAGCCCGGAUAAAAGUGGAGGGGGCGG [A28G C25G] | 0.09
38 | CCGCCUAACACUGCCAAUGCCGGUCCCGAGCCCGCAUAAAAGUGGAGGGGGCGG [A28G G35C] | 0.09
39 | CCGCCUAACACUGCCAAUGCCGGUCCCGAGCCCGUAUAAAAGUGGAGGGGGCGG [A28G G35U] | 0.15
40 | CCGCCUAACACUGCCAAUGCCGGUCCCGAGCCCGAAUAAAAGUGGAGGGGGCGG [A28G G35A] | 0.21
41 | CCGCCUAACACUACCAAUGCCGGUCCCGAGCCCGGAUAAAAGUGGAGGGGGCGG [A28G G13A] | 0.05
42 | CCGCCUAACACUUCCAAUGCCGGUCCCGAGCCCGGAUAAAAGUGGAGGGGGCGG [A28G G13U] | 0.01
43 | CCGCCUAACACUCCCAAUGCCGGUCCCGAGCCCGGAUAAAAGUGGAGGGGGCGG [A28G G13C] | 0.03
44 | CCGCCUAACACUGCCAAUGCCGGUCCCGAGCCCGGAUAAAAGUGUAGGGGGCGG [A28G G45U] | 0.05
45 | CCGCCUAACACUGCCAAUGCCGGUCCCGAGCCCGGAUAAAAGUGAAGGGGGCGG [A28G G45A] | 0.05
46 | CCGCCUAACACUGCCAAUGCCGGUCCCGAGCCCGGAUAAAAGUGCAGGGGGCGG [A28G G45C] | 0.04
47 | CCGCCUAACACUGCCAAUGCCGGUCCCGAGCCCGGAUAAAAGUCGAGGGGGCGG [A28G G44C] | 0.12
48 | CCGCCUAACACUGCCAAUGCCGGUCCCGAGCCCGGAUAAAAGUUGAGGGGGCGG [A28G G44U] | 0.11
49 | CCGCCUAACACUGCCAAUGCCGGUCCCGAGCCCGGAUAAAAGUAGAGGGGGCGG [A28G G44A] | 0.1

— the RNAGym collection of RNA variant scans (doi:10.1002/anie.201605470)
